Experimental data as given in BindingDB's records for doi:10.1021/jm049010r (University of Florida, 2005).

Biological target: Melanocortin receptor 4 (Mus musculus, UniProt P56450)
Test: Effective concentration for mouse Melanocortin-4 receptor
Summary of the method: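 HEK-293 cells stably expressing mouse melanocortin receptors (G418-selected) were transiently transfected with a CRE/β-galactosidase reporter. Lysates were incubated with ONPG at 37° and read at OD405. Signals were normalized to relative protein (OD595) and to forskolin response. EC50 came from nonlinear least-squares fits of duplicate experiments in quadruplet or more.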

Chain of Melanocortin receptor 4 (P56450 whole entry): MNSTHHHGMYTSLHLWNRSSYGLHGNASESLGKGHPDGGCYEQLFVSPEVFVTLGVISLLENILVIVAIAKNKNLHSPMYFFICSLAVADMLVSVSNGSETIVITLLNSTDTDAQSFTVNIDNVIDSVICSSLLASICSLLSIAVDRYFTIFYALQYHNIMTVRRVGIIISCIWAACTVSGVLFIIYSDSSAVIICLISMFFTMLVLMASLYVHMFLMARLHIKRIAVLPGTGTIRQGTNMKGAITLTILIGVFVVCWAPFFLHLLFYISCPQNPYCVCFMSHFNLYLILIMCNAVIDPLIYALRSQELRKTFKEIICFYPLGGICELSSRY

C[C@@H]1NC(=O)[C@H](CC(N)=O)NC(=O)[C@H](Cc2c[nH]c3ccccc23)NC(=O)[C@H](CCCNC(=N)N)NC(=O)[C@@H](Cc2cccc3ccccc23)NC(=O)[C@H](Cc2cnc[nH]2)NC(=O)[C@@H](NC(=O)[C@@H](N)Cc2ccc(O)cc2)CC(=O)N([C@@H](Cc2ccc(O)cc2)C(N)=O)C(C)(C(=O)O)NC(=O)[C@H](Cc2ccccc2)NC1=O (some centres not stated)
EC50: 0.57 nM

C[C@@H]1NC(=O)[C@H](CC(N)=O)NC(=O)[C@H](Cc2c[nH]c3ccccc23)NC(=O)[C@H](CCCNC(=N)N)NC(=O)[C@@H](Cc2ccc(-c3ccccc3)cc2)NC(=O)[C@H](Cc2cnc[nH]2)NC(=O)[C@@H](NC(=O)[C@@H](N)Cc2ccc(O)cc2)CC(=O)N([C@@H](Cc2ccc(O)cc2)C(N)=O)C(C)(C(=O)O)NC(=O)[C@H](Cc2ccccc2)NC1=O (some centres not stated)
EC50: 0.57 nM
